ChEMBL document CHEMBL3817726, “Chemically Diverse Group I p21-Activated Kinase (PAK) Inhibitors Impart Acute Cardiovascular Toxicity with a Narrow Therapeutic Window” (J Med Chem, 2016)
≈ marks a conversion by molar mass, not a printed value. Calls of active or inactive are those of the source. The calls are words filed in the database; no cut-off is given here.

Assays:
[1] = molecular target: Serine/threonine-protein kinase PAK 1 (Homo sapiens, UniProt Q13153); experiment: Inhibition of human recombinant N-terminal 6-His-tagged PAK1 kinase domain (249 to 545 residues) expressed in Escherichia coli BL21(DE3) assessed as phosphorylation of coumarin labeled FRET peptide substrate at Ser/Thr19 preincubated for 10 mins followed by ATP addition measured after 60 mins by Z'-LYTE assay
[2] = organism: Homo sapiens; experiment: Selectivity for human recombinant N-terminal 6-His-tagged PAK1 kinase domain (249 to 545 residues) over LCK (unknown origin)
[3] = molecular target: Serine/threonine-protein kinase PAK 1/PAK 2 (Homo sapiens, UniProt Q13177+Q13153); experiment: Inhibition of PAK1/2 in human EBC1 cells assessed as phosphorylation of MEK1 at serine 298 after 2 hrs by HTRF assay; type: cell-based
[4] = Lipophilicity, log D of the compound at pH 7.4; type: physicochemical; conditions: buffer
[5] = Kinetic solubility of the compound at pH 7.4; type: physicochemical; conditions: buffer, read-out: Kinetic_solubility
[6] = Apparent permeability across apical to basolateral side in MDCK cells at 10 uM after 60 mins; type: ADME, cell-based, Canis lupus familiaris; conditions: dog
[7] = Efflux ratio of permeability across basolateral to apical side over apical to basolateral side in MDCK cells at 10 uM after 60 mins; type: ADME, cell-based, Canis lupus familiaris; conditions: dog
[8] = molecular target: Serine/threonine-protein kinase PAK 2 (Homo sapiens, UniProt Q13177); experiment: Inhibition of human recombinant PAK2 assessed as phosphorylation of coumarin labeled FRET peptide substrate at Ser/Thr19 preincubated for 10 mins followed by ATP addition measured after 60 mins by Z'-LYTE assay
Chain of Serine/threonine-protein kinase PAK 2 (Q13177 whole entry): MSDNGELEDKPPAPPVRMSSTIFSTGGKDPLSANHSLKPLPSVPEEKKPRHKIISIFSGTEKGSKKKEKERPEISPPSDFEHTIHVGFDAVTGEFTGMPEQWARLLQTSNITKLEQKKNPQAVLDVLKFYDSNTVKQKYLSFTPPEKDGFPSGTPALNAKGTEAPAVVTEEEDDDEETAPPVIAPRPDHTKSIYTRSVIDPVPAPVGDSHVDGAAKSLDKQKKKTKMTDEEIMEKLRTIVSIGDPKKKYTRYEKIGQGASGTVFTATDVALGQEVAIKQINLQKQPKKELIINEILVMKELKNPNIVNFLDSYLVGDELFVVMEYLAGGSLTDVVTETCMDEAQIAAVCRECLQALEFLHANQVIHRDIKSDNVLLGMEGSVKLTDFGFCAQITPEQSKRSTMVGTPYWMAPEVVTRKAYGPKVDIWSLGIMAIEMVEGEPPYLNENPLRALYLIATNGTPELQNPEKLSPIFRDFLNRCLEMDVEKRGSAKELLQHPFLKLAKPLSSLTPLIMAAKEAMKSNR

[9] = Fraction unbound in mouse plasma at 12.5 to 25 mg/kg, po; type: ADME, organism-based
[10] = Cmax associated with acute adverse effect in mouse at 12.5 to 25 mg/kg, po; type: ADME, organism-based; conditions: in vivo
In short: (§1)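 Mouse tolerability studies tested multiple doses, given orally or intraperitoneally. Plasma drug concentrations were measured, including at a 15 min time point. The minimum concentration associated with adverse clinical signs or death was taken as the adverse Cmax and was converted to an unbound value.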

[11] = test system: Mus musculus; experiment: fCmax associated with acute adverse effect in mouse at 12.5 to 25 mg/kg, po; type: ADME, organism-based; conditions: in vivo
In short: (§2)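 Mouse tolerability studies at multiple doses, oral or intraperitoneal. Minimum unbound plasma concentration associated with adverse effects (total Cmax converted to unbound) compared with IC50 for inhibition of MEK1 S298 phosphorylation in cells.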

[12] = Ratio of fCmax associated with acute adverse effect in mouse at 12.5 to 25 mg/kg, po to IC50 for PAK1/2-mediated phosphorylation of MEK1 at serine 298 in human EBC1 cells
In short: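 Mice were dosed at multiple levels, orally or intraperitoneally, and monitored for acute adverse signs. The minimum unbound plasma Cmax associated with adverse effects was converted from total drug concentration and compared with the cellular IC50 for phospho-MEK1 S298 inhibition.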

[13] = Plasma concentration in mouse at 25 mg/kg, po at 15 mins; type: ADME, organism-based
[14] = test system: Mus musculus; experiment: Toxicity in mouse assessed as mortality at 25 mg/kg, po after 2 hrs; type: organism-based; conditions: in vivo
In short: (§3)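 Mouse tolerability study at multiple oral doses, with lethality and clinical signs monitored after dosing. Plasma drug concentrations were measured, and the minimum unbound concentration linked to adverse effects was compared with the cellular pMEK S298 IC₅₀.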

[15] = test system: Mus musculus; experiment: Toxicity in mouse assessed as mortality at 12.5 mg/kg, po after 0.25 hrs; type: organism-based; conditions: in vivo
[16] = test system: Mus musculus; experiment: Toxicity in mouse assessed as mortality at 12.5 mg/kg, po after 0.5 hrs; type: organism-based; conditions: in vivo; in short: as §3
[17] = Plasma concentration in mouse at 12.5 mg/kg, po at 0.5 hrs; type: ADME, organism-based
[18] = Plasma concentration in mouse at 25 mg/kg, po at 0.25 hrs
[19] = test system: Plasma; experiment: Unbound drug concentration in mouse plasma at 25 mg/kg, po at 0.25 hrs; conditions: in vivo
[20] = test system: MDR1; experiment: Permeability across apical to basolateral side in MDCK cells expressing MDR1; type: ADME, cell-based, Canis lupus familiaris; conditions: dog, read-out: permeability
[21] = Fraction unbound in mouse plasma at 30 to 60 mg/kg, po; type: ADME, organism-based
[22] = Cmax associated with acute adverse effect in mouse at 30 to 60 mg/kg, po; type: ADME, organism-based; conditions: in vivo; in short: as §1
[23] = test system: Mus musculus; experiment: fCmax associated with acute adverse effect in mouse at 30 to 60 mg/kg, po; type: ADME, organism-based; conditions: in vivo; in short: as §2
[24] = test system: Mus musculus; experiment: In vivo inhibition of PAK1/2 in human NCI-H292 cells xenografted in mouse assessed as phosphorylation of MEK1 at serine 298 at 25 mg/kg, po bid; type: functional, organism-based
[25] = test system: NCI-H292; experiment: Antitumor activity against human NCI-H292 cells xenografted in mouse assessed as tumor growth inhibition at 25 mg/kg, po bid relative to control; type: functional; conditions: read-out: TGI
[26] = Antitumor activity against human MDA-MB-175 cells xenografted in mouse assessed as tumor growth inhibition at 25 mg/kg, po bid relative to control; type: functional; conditions: read-out: TGI
[27] = molecular target: Voltage-gated inwardly rectifying potassium channel KCNH2 (Homo sapiens, UniProt Q12809); experiment: Inhibition of human ERG expressed in mammalian cells treated for 3 mins by automatic parallel patch clamp method; type: cell-based; conditions: 0.05 h
[28] = molecular target: Sodium channel protein type 1 subunit alpha (Homo sapiens) (UniProt P35498); experiment: Inhibition of human Nav1.1 assessed as tonic block of sodium current at 1 to 10 uM treated for 3 mins by automatic parallel patch clamp method
[29] = molecular target: Sodium channel protein type 1 subunit alpha (Homo sapiens) (UniProt P35498); experiment: Inhibition of human Nav1.1 assessed as phasic block of sodium current at 1 to 10 uM treated for 3 mins by automatic parallel patch clamp method
[30] = molecular target: T1, Sodium channel protein type 5 subunit alpha (Homo sapiens, UniProt Q14524); experiment: Inhibition of human Nav1.5 expressed in CHO cells assessed as tonic block of sodium current at 1 to 10 uM treated for 3 mins by automatic parallel patch clamp method; type: cell-based; conditions: 0.05 h
T1 sequence (Q14524 whole entry): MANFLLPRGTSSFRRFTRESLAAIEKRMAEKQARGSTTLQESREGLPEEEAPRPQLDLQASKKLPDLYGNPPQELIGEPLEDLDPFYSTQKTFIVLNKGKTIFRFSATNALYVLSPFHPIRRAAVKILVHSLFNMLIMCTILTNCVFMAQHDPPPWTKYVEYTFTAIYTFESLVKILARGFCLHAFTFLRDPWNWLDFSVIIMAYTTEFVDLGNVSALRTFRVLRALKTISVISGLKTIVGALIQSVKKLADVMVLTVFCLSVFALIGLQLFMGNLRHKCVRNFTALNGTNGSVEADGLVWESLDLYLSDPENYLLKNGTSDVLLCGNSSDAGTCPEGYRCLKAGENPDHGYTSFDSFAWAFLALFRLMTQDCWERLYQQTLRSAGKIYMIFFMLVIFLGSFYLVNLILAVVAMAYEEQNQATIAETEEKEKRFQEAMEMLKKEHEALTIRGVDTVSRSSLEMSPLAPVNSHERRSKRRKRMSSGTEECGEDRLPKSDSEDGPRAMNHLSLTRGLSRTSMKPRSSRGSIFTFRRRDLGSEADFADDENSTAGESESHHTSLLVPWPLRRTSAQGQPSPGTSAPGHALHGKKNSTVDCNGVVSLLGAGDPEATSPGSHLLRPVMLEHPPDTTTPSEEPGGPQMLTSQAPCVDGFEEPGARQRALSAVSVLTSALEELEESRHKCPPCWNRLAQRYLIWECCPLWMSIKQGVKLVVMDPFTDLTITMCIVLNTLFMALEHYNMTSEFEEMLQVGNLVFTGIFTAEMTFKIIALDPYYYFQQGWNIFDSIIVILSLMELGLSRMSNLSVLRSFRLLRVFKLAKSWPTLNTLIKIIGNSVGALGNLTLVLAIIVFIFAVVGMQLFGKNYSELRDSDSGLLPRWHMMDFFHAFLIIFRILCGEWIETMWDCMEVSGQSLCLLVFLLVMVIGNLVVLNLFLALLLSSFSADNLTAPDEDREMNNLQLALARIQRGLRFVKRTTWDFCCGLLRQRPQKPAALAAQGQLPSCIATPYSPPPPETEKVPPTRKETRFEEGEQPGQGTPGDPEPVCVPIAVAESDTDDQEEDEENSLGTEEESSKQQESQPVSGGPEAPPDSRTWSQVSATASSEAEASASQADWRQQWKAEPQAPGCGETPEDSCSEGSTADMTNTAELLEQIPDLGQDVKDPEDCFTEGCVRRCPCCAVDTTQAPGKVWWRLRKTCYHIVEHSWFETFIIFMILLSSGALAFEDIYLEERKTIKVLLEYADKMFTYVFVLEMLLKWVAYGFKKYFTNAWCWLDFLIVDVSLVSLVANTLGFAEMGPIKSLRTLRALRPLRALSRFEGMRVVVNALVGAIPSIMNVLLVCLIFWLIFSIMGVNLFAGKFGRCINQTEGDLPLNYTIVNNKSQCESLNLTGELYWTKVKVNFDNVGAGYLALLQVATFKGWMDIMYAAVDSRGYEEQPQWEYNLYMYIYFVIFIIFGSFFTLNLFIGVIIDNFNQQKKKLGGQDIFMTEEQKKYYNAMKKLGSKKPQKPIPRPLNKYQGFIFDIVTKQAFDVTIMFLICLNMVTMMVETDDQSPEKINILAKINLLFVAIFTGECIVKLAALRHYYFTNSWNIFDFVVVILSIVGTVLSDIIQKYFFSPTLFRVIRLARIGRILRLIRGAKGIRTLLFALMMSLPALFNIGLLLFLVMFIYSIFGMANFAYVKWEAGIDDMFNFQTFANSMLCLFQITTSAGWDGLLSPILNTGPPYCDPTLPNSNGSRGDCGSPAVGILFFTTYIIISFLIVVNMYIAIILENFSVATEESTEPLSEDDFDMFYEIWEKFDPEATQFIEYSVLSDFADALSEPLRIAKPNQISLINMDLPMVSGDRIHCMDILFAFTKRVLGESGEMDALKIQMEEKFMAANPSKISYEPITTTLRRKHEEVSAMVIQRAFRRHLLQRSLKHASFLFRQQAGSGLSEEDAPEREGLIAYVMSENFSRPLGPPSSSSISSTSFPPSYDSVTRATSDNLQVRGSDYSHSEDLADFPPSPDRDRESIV

[31] = molecular target: T1, Sodium channel protein type 5 subunit alpha; experiment: Inhibition of human Nav1.5 expressed in CHO cells assessed as phasic block of sodium current at 1 to 10 uM treated for 3 mins by automatic parallel patch clamp method; type: cell-based; conditions: 0.05 h
[32] = molecular target: Voltage-dependent T-type calcium channel subunit alpha-1H (Homo sapiens) (UniProt O95180); experiment: Inhibition of human Cav3.2 expressed in HEK293 cells at 1 to 10 uM treated for 3 mins by automatic parallel patch clamp method; type: cell-based
[33] = organism: Homo sapiens; experiment: Inhibition of Na+/Ca2+ ATPase (unknown origin) at 30 uM
[34] = test system: Heart; experiment: Cardiotoxicity in Langendorff perfused Sprague-Dawley rat heart assessed as increase in coronary perfusion pressure at 1.5 to 15 uM treated for 15 mins; type: toxicity, tissue-based; conditions: 0.25 h
In short: (§4)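 Hearts from Sprague Dawley rats were perfused in a Langendorff preparation and paced via the right atrium at 10-15% above the intrinsic heart rate. Each heart received increasing concentrations of 0, 0.5, 1.5, 5 and 15 µM, for 15 min at each level (n=5). Hemodynamic and electrocardiographic parameters were recorded throughout.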

[35] = test system: Heart; experiment: Cardiotoxicity in Langendorff perfused Sprague-Dawley rat heart assessed as decrease in left ventricular developed pressure at 1.5 to 15 uM treated for 15 mins; type: toxicity, tissue-based; conditions: 0.25 h; in short: as §4
[36] = test system: Heart; experiment: Cardiotoxicity in Langendorff perfused Sprague-Dawley rat heart assessed as loss of 1:1 atrioventricular conduction at 5 to 15 uM treated for 15 mins; type: toxicity, tissue-based; conditions: 0.25 h; in short: as §4
[37] = test system: Heart; experiment: Cardiotoxicity in Langendorff perfused Sprague-Dawley rat heart assessed as decrease in dP/dt maximum at 1.5 to 15 uM treated for 15 mins; type: toxicity, tissue-based; conditions: 0.25 h; in short: as §4
[38] = test system: Heart; experiment: Cardiotoxicity in Langendorff perfused Sprague-Dawley rat heart assessed as decrease in dP/dt minimum at 1.5 to 15 uM treated for 15 mins; type: toxicity, tissue-based; conditions: 0.25 h; in short: as §4
[39] = test system: Heart; experiment: Cardiotoxicity in Langendorff perfused Sprague-Dawley rat heart assessed as decrease in dP/dtmax/P at 40 mmHg at 1.5 to 15 uM treated for 15 mins; type: toxicity, tissue-based; conditions: 0.25 h; in short: as §4
[40] = test system: Heart; experiment: Cardiotoxicity in Langendorff perfused Sprague-Dawley rat heart assessed as decrease in dP/dtmax/P at 1.5 to 15 uM treated for 15 mins; type: toxicity, tissue-based; conditions: 0.25 h; in short: as §4
[41] = test system: Heart; experiment: Cardiotoxicity in Langendorff perfused Sprague-Dawley rat heart assessed as increase in left ventricular systolic pressure at 1.5 to 15 uM treated for 15 mins; type: toxicity, tissue-based; conditions: 0.25 h; in short: as §4
[42] = test system: Heart; experiment: Cardiotoxicity in Langendorff perfused Sprague-Dawley rat heart assessed as increase in left ventricular end diastolic pressure at 1.5 to 15 uM treated for 15 mins; type: toxicity, tissue-based; conditions: 0.25 h; in short: as §4
[43] = test system: Heart; experiment: Cardiotoxicity in Langendorff perfused Sprague-Dawley rat heart assessed as increase in PR interval at 5 uM treated for 15 mins; type: toxicity, tissue-based; conditions: 0.25 h; in short: as §4
[44] = test system: Heart; experiment: Cardiotoxicity in Langendorff perfused Sprague-Dawley rat heart assessed as increase in PR interval at 15 uM treated for 15 mins; type: toxicity, tissue-based; conditions: 0.25 h; in short: as §4
[45] = test system: Heart; experiment: Cardiotoxicity in Langendorff perfused Sprague-Dawley rat heart assessed as ventricular fibrillation at 5 uM treated for 15 mins; type: toxicity, tissue-based; conditions: 0.25 h; in short: as §4
[46] = molecular target: Serine/threonine-protein kinase PAK 3 (Homo sapiens) (UniProt O75914); conditions: 0.1 uM
Chain of Serine/threonine-protein kinase PAK 3 (Homo sapiens) (O75914 whole entry, looked up): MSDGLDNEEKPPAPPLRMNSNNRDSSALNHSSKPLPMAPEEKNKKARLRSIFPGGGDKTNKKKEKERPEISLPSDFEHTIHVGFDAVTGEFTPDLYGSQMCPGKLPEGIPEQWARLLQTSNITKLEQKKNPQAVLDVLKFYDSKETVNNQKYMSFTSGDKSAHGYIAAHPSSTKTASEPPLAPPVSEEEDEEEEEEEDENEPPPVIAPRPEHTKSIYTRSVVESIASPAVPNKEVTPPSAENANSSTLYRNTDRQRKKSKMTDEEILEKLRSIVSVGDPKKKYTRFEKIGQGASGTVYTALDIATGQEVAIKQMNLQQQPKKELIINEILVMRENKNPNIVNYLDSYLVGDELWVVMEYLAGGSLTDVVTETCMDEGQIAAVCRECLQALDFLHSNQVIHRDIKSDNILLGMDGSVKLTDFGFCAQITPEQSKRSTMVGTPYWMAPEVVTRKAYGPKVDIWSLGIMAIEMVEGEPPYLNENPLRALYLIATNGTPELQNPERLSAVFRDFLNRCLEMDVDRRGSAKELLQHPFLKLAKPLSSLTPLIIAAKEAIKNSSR

[47] = molecular target: Serine/threonine-protein kinase 25 (Homo sapiens) (UniProt O00506); conditions: 0.1 uM
[48] = molecular target: Serine/threonine-protein kinase 24 (Homo sapiens) (UniProt Q9Y6E0); conditions: 0.1 uM
Chain of Serine/threonine-protein kinase 24 (Homo sapiens) (Q9Y6E0 whole entry, looked up): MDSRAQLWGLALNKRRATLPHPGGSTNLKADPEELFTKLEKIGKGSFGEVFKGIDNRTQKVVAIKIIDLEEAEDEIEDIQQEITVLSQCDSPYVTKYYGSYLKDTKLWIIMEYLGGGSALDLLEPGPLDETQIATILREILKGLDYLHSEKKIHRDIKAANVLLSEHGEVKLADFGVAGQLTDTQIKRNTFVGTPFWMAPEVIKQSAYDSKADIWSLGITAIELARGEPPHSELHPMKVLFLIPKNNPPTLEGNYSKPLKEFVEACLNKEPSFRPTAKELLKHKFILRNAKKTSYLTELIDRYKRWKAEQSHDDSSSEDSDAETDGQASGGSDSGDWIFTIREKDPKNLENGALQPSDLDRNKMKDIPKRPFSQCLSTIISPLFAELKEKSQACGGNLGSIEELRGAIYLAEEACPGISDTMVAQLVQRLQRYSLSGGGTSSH

[49] = molecular target: Serine/threonine-protein kinase 26 (Homo sapiens) (UniProt Q9P289); conditions: 0.1 uM
Chain of Serine/threonine-protein kinase 26 (Homo sapiens) (Q9P289 2-416 limits assumed): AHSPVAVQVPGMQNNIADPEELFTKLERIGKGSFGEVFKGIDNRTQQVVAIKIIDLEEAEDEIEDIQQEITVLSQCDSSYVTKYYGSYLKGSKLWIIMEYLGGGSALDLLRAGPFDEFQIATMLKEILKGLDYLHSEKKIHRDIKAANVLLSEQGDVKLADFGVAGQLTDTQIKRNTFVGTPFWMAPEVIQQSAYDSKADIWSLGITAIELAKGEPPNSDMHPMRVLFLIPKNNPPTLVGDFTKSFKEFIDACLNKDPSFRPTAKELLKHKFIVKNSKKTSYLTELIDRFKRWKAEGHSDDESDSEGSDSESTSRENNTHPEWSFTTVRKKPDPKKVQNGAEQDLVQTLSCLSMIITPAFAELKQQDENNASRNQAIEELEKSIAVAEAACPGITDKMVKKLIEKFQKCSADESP

[50] = molecular target: Tyrosine-protein kinase Lck (Homo sapiens) (UniProt P06239); conditions: 0.1 uM
Chain of Tyrosine-protein kinase Lck (Homo sapiens) (P06239 2-509 limits assumed): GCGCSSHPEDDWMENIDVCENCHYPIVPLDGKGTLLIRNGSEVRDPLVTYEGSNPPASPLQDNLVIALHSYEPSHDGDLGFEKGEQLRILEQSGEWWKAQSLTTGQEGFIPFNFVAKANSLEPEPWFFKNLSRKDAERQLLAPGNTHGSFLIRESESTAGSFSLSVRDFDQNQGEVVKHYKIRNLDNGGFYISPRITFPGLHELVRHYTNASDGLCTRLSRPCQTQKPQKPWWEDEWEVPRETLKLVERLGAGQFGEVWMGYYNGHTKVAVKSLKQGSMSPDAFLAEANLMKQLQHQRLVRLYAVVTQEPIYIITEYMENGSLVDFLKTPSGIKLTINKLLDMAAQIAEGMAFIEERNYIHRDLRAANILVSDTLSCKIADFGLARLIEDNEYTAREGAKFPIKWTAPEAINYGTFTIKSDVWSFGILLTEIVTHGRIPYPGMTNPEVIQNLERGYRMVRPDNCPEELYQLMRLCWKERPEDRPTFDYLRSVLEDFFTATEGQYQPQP

[51] = molecular target: 5-hydroxytryptamine receptor 1B (Rattus norvegicus) (UniProt P28564); conditions: Cerebral cortex, 10 uM
[52] = molecular target: 5-hydroxytryptamine receptor 2A (Homo sapiens) (UniProt P28223); conditions: HEK293, 10 uM
[53] = molecular target: 5-hydroxytryptamine receptor 2B (Homo sapiens) (UniProt P41595); conditions: CHO, 10 uM
[54] = molecular target: 5-hydroxytryptamine receptor 4 (Homo sapiens) (UniProt Q13639); conditions: CHO, 10 uM
Chain of 5-hydroxytryptamine receptor 4 (Homo sapiens) (Q13639 whole entry): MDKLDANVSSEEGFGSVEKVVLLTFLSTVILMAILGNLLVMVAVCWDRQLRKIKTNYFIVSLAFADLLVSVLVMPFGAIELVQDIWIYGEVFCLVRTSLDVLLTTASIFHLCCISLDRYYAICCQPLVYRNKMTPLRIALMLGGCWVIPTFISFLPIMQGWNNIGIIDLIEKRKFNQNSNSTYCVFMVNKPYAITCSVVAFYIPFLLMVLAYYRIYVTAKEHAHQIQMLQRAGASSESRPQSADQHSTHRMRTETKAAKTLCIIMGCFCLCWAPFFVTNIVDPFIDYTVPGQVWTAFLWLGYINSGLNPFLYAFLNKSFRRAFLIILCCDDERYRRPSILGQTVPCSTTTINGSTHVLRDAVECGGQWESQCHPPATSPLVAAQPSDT

[55] = organism: Rattus norvegicus; conditions: Cerebral cortex, 10 uM
[56] = molecular target: Sodium/potassium-transporting ATPase (Homo sapiens) (UniProt P05023+P14415+P05026+P50993+P54709+P13637+Q13733+P54710); conditions: 30 uM

CNc1ncc2cc(-c3ccc(-n4cccc(C)c4=O)cc3Cl)c(=O)n(CCC3(F)CN(C)C3)c2n1
Ki [1]: 0.95 nM | Selectivity ratio [2]: 57 | IC50 [3]: 33 nM | logD [4]: 1.8 | solubility kinetic [5]: 117 µM (≈ 59.6 µg/mL) | Papp A→B at 1 h, 10 µM [6]: 6.9 ×10⁻⁶ cm/s | efflux ratio at 1 h, 10 µM [7]: 2 | Ki [8]: 2 nM | fraction unbound [9]: 0.032 | Cmax [10]: 2800 nM | fCmax [11]: 0.088 µM | Ratio [12]: 1 | concentration at 0.25 h [13]: 2800 nM | Activity [14]: Toxic | Activity [15]: Toxic | Activity [16]: Toxic | concentration at 0.5 h [17]: 1890 nM | concentration at 0.25 h [18]: 2240 nM | Cp(f) [19]: 88 nM

CNc1ncc2cc(-c3ccc(-c4cccc(C)n4)cc3Cl)c(=O)n(C[C@H]3OC[C@H](N)CO3)c2n1
Papp A→B [20]: 0.3 ×10⁻⁶ cm/s | fraction unbound [21]: 0.003 | Cmax [22]: 55000 nM | fCmax [23]: 0.16 µM | inhibition [24]: Active | inhibition in vivo at 25 mg/kg [25]: 60% | inhibition in vivo at 25 mg/kg [26]: 60% | inhibition (INH) [27]: Not Active | inhibition [28]: inactive | inhibition [29]: inactive | inhibition (INH) [30]: Not Active | inhibition (INH) [31]: Not Active | inhibition [32]: inactive | inhibition [33]: inactive | Activity [34]: 64% | Activity [35]: Toxic | Activity [36]: Toxic | Activity [37]: Toxic | Activity [38]: Toxic | Activity [39]: Toxic | Activity [40]: Toxic | Activity [41]: Toxic | Activity [42]: Toxic | Activity [43]: 37% | Activity [44]: 34% | Activity [45]: Toxic | inhibition [46]: > 75% | inhibition [47]: > 75% | inhibition [48]: > 75% | inhibition [49]: > 75% | inhibition [50]: > 75% | inhibition [51]: > 75% | inhibition [52]: > 75% | inhibition [53]: > 75% | inhibition [54]: > 75% | inhibition [55]: > 75% | inhibition [56]: inactive
